Results taken from ChEMBL document CHEMBL1681759, “Synthesis and biological evaluation of benzimidazole-5-carbohydrazide derivatives as antimalarial, cytotoxic and antitubercular agents” (Bioorg Med Chem, 2011).
Values after ≈ are worked out from the molar mass of the structure shown.

Experiments:
M14 = assay: Cytotoxicity against human M14 cells assessed as growth inhibition after 48 hrs by sulforhodamine B assay; format: functional; settings: M14, 48 h
Summary of the method: (§1)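 Cells were exposed to serial compound dilutions in 96-well plates for 48 h at 37 °C alongside solvent controls. Growth was read colorimetrically by sulforhodamine B. GI50 is the concentration giving a 50% reduction in absorbance versus solvent-treated controls, derived by linear regression.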

HT-29 = assay: Cytotoxicity against human HT-29 cells assessed as growth inhibition after 48 hrs by sulforhodamine B assay; format: functional; settings: HT-29, 48 h; summary of the method: as §1
Plasmodium berghei [1] = assay: Antimalarial activity against chloroquine-susceptible Plasmodium berghei ANKA infected in Balb-C mouse; format: functional, organism-based
Summary of the method: (§2)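 Balb-C mice (18–23 g, n = 6) were infected iv in the caudal vein with 10⁶ P. berghei ANKA-infected RBCs. Dosing started 2 h post-infection: 20 mg/kg ip once daily for 4 days, DMSO stock diluted in Saline-Tween 20 (2%). Chloroquine 25 mg/kg served as positive control; untreated mice were controls. Parasitemia was read on day 4 from Giemsa smears, and survival days were recorded.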

Plasmodium berghei [2] = assay: Antimalarial activity against chloroquine-susceptible Plasmodium berghei ANKA infected in Balb-C mouse assessed as mouse survival days at 20 mg/kg, ip qd for 4 days […] relative to untreated control; format: functional; settings: route intraperitoneal
Plasmodium berghei [3] = assay: Antimalarial activity against chloroquine-susceptible Plasmodium berghei ANKA infected in Balb-C mouse assessed as inhibition parasitemia at 20 mg/kg, ip qd for 4 days […]; format: functional; settings: 96 h, route intraperitoneal; summary of the method: as §2
[4] = Inhibition of beta-hematin formation assessed as inhibition of […] polymerization at […] after 48 hrs; format: functional
Summary of the method: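 Hemin chloride (50 µL, 4 mM in DMSO) was mixed in triplicate with compound in DMSO; water or DMSO served as controls. Reaction was started with acetate buffer (0.2 M, pH 4.4) and run 37 °C for 48 h. The pellet was DMSO-washed twice, dissolved in 0.2 N NaOH, diluted 1:2 in 0.1 N NaOH, and read at 405 nm as % inhibition of FP polymerization.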

NCI-H460 = assay: Cytotoxicity against human H460 cells assessed as growth inhibition after 48 hrs by sulforhodamine B assay; format: functional; settings: NCI-H460, 48 h; summary of the method: as §1
[5] = Cytotoxicity against mouse 3T3 cells assessed as growth inhibition after 48 hrs by sulforhodamine B assay; format: cell-based; settings: NIH3T3 cells; summary of the method: as §1
DU-145 = assay: Cytotoxicity against human DU145 cells assessed as growth inhibition after 48 hrs by sulforhodamine B assay; format: functional; settings: DU-145, 48 h; summary of the method: as §1
[6] = Cytotoxicity against african green monkey Vero cells assessed as growth inhibition after 48 hrs by sulforhodamine B assay; format: cell-based; settings: chlorocebus sabaeus; summary of the method: as §1
[7] = system: Mycobacterium tuberculosis; assay: Antimycobacterial activity against Mycobacterium tuberculosis H37Rv after 5 days by tetrazolium microplate assay; format: functional; settings: 120 h
Summary of the method: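 Tetrazolium microplate assay run in 7H9GC broth. DMSO stocks (4 mg/mL) were diluted to final 0.4–25 µg/mL. Isoniazid (0.125–32 µg/mL) and rifampin (0.063–16 µg/mL) were positive controls; inoculum-only and DMSO controls were included. Plates were incubated 5 days at 37 °C, then an MTT-Tween 80 mix was added and incubation continued 24 h at 37 °C. Run in triplicate. MIC = lowest concentration preventing the yellow-to-purple colour change.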

MCF7 = assay: Cytotoxicity against human MCF7 cells assessed as growth inhibition after 48 hrs by sulforhodamine B assay; format: functional; settings: MCF7, 48 h; summary of the method: as §1
Plasmodium berghei [8] = assay: Antimalarial activity against chloroquine-susceptible Plasmodium berghei ANKA assessed as inhibition of trophozoite extract-mediated mouse hemoglobin hydrolysis at 10 mM after 18 hrs by SDS-PAGE; format: functional
Summary of the method: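 Trophozoite extract came from P. berghei-infected mouse blood at 30–50% parasitemia: RBCs percoll-purified (80–70%), saponin-lysed, then freeze–thawed three times. Substrate was native haemoglobin from uninfected mouse erythrocytes lysed in water. The mix held GSH and acetate buffer (0.2 M, pH 5.4). Compound was added in DMSO and incubated 37 °C, 18 h. Reactions were stopped with reduced sample buffer.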

K562 = assay: Cytotoxicity against human K562 cells assessed as growth inhibition after 48 hrs by sulforhodamine B assay; format: functional; settings: K562, 48 h; summary of the method: as §1

| Structure (SMILES) | GI50 (M14) [µg/mL] | GI50 (HT-29) [µg/mL] | IC50 (Plasmodium berghei [1]) [µM] | Survival (Plasmodium berghei [2]) [days] | inhibition in vivo at 20 mg/kg (Plasmodium berghei [3]) [%] | inhibition [4] [%] | GI50 (NCI-H460) [µg/mL] | GI50 at 48 h [5] [µg/mL] | GI50 (DU-145) [µg/mL] | GI50 at 48 h [6] [µg/mL] | MIC [7] [µg/mL] | GI50 (MCF7) [µg/mL] | inhibition at 10000 µM (Plasmodium berghei [8]) [%] | GI50 (K562) [µg/mL] |
| --- | --- | --- | --- | --- | --- | --- | --- | --- | --- | --- | --- | --- | --- | --- |
| O=C(O)c1ccc2[nH]c(-c3ccc([N+](=O)[O-])o3)nc2c1 | 250 (≈ 915 µM) | 250 (≈ 915 µM) | 8.43 | 17 | 4.02 | 95.4 | 125 (≈ 458 µM) | 62.5 (≈ 229 µM) | 125 (≈ 458 µM) | > 250 | > 25 | > 250 | 0 | 250 (≈ 915 µM) |
| O=C(NNC(=O)c1ccc2[nH]c(-c3ccc([N+](=O)[O-])o3)nc2c1)c1cccc(Oc2ccccc2)c1 | > 7.8 | > 7.8 | 14.1 | 10.6 | 12.9 | 84.6 | > 7.8 | > 7.8 | > 7.8 | > 7.8 | > 25 | > 7.8 | – | > 7.8 |
| CCN(CC)CCCC(C)Nc1ccnc2cc(Cl)ccc12 (stereo not drawn) [CHLOROQUINE] | – | – | – | >30 | 1.3 | 94.2 | – | – | – | – | – | – | 24.1 | – |
| O=C(NNC(=O)c1cc2ccccc2cc1O)c1ccc2[nH]c(-c3ccc([N+](=O)[O-])o3)nc2c1 | – | – | – | – | – | 31.7 | – | – | – | – | – | – | 12.9 | – |
| O=C(NNC(=O)c1ccc2[nH]c(-c3ccc([N+](=O)[O-])o3)nc2c1)c1ccccc1 | 15.6 (≈ 39.9 µM) | 31.2 (≈ 79.9 µM) | 10.9 | 13.6 | 10.1 | 79.2 | 62.5 (≈ 160 µM) | 31.2 (≈ 79.9 µM) | 15.6 (≈ 39.9 µM) | 31.2 (≈ 79.9 µM) | 12.5 (≈ 31.9 µM) | 62.5 (≈ 160 µM) | 0 | 15.6 (≈ 39.9 µM) |
| CC(C)CC(=O)N[C@H](C(=O)N[C@H](C(=O)N[C@@H](CC(C)C)[C@@H](O)CC(=O)N[C@@H](C)C(=O)N[C@@H](CC(C)C)[C@@H](O)CC(=O)O)C(C)C)C(C)C [PEPSTATIN] | – | – | – | – | – | – | – | – | – | – | – | – | 95.5 | – |
| COc1cccc(C(=O)NNC(=O)c2ccc3[nH]c(-c4ccc([N+](=O)[O-])s4)nc3c2)c1 | 15.6 (≈ 35.7 µM) | 31.2 (≈ 71.4 µM) | 24.5 | 10.6 | 24.8 | 61.6 | 62.5 (≈ 143 µM) | 15.6 (≈ 35.7 µM) | 62.5 (≈ 143 µM) | > 250 | > 25 | 15.6 (≈ 35.7 µM) | 13.4 | 15.6 (≈ 35.7 µM) |
| CC(=O)N[C@@H](CC(C)C)C(=O)N[C@@H](CC(C)C)C(=O)N[C@H](C=O)CCCNC(=N)N [LEUPEPTIN] | – | – | – | – | – | – | – | – | – | – | – | – | 91.6 | – |
| COc1ccc(C(=O)NNC(=O)c2ccc3[nH]c(-c4ccc([N+](=O)[O-])o4)nc3c2)cc1OC | 15.6 (≈ 34.6 µM) | 15.6 (≈ 34.6 µM) | 8.71 | 12.2 | 4.8 | 94.8 | 15.6 (≈ 34.6 µM) | 31.2 (≈ 69.2 µM) | 15.6 (≈ 34.6 µM) | 62.5 (≈ 138 µM) | > 25 | 31.2 (≈ 69.2 µM) | 34.5 | 15.6 (≈ 34.6 µM) |
| O=C(NNC(=O)c1ccc2[nH]c(-c3ccc([N+](=O)[O-])s3)nc2c1)c1cccc(Oc2ccccc2)c1 | – | – | 19.1 | 11 | 7.28 | 76.5 | – | – | – | – | – | – | 0 | – |
| COc1cccc(C(=O)NNC(=O)c2ccc3[nH]c(-c4ccc([N+](=O)[O-])o4)nc3c2)c1 | 7.81 (≈ 18.5 µM) | 31.2 (≈ 74.2 µM) | 13.1 | 11.8 | 5.98 | 72.4 | 62.5 (≈ 148 µM) | 15.6 (≈ 37.1 µM) | 15.6 (≈ 37.1 µM) | 31.2 (≈ 74.2 µM) | 25 (≈ 59.3 µM) | 15.6 (≈ 37.1 µM) | 2.82 | 15.6 (≈ 37.1 µM) |
| O=CNNC(=O)c1ccc2[nH]c(-c3ccc([N+](=O)[O-])o3)nc2c1 | 31.2 (≈ 99.1 µM) | 62.5 (≈ 198 µM) | 8.63 | 8.2 | 25.8 | 94 | 31.2 (≈ 99.1 µM) | 62.5 (≈ 198 µM) | 15.6 (≈ 49.6 µM) | 62.5 (≈ 198 µM) | > 25 | 62.5 (≈ 198 µM) | 24.2 | 31.2 (≈ 99.1 µM) |
| O=C(NNC(=O)c1ccc2[nH]c(-c3ccc([N+](=O)[O-])s3)nc2c1)c1ccccc1 | – | – | 10.8 | 12 | 10.1 | 86.2 | – | – | – | – | – | – | 39.2 | – |
| COc1ccc(C(=O)NNC(=O)c2ccc3[nH]c(-c4ccc([N+](=O)[O-])s4)nc3c2)cc1OC | – | – | 21.4 | 13.8 | 16.1 | 70.8 | – | – | – | – | – | – | 38.2 | – |
| O=C(O)c1ccc2[nH]c(-c3ccc([N+](=O)[O-])s3)nc2c1 | – | – | 21.1 | 12.2 | 11.5 | 57.6 | – | – | – | – | – | – | 0 | – |
| O=C(NNC(=O)c1ccc2[nH]c(-c3ccc([N+](=O)[O-])s3)nc2c1)c1ccc(Cl)cc1 | – | – | – | 10.8 | 13.5 | 25.5 | – | – | – | – | – | – | 12.7 | – |
| CO[C@H]1/C=C/O[C@@]2(C)Oc3c(C)c(O)c4c(O)c(c(/C=N/N5CCN(C)CC5)c(O)c4c3C2=O)NC(=O)/C(C)=C\C=C\[C@H](C)[C@H](O)[C@@H](C)[C@@H](O)[C@@H](C)[C@H](OC(C)=O)[C@@H]1C [RIFAMPIN] | – | – | – | – | – | – | – | – | – | – | 0.063 (≈ 0.0766 µM) | – | – | – |
| COc1cc(C(=O)NNC(=O)c2ccc3[nH]c(-c4ccc([N+](=O)[O-])s4)nc3c2)cc(OC)c1OC | 62.5 (≈ 126 µM) | 62.5 (≈ 126 µM) | 9.56 | 10 | 9.36 | 92.4 | 62.5 (≈ 126 µM) | 31.2 (≈ 62.8 µM) | 62.5 (≈ 126 µM) | 31.2 (≈ 62.8 µM) | > 25 | 31.2 (≈ 62.8 µM) | – | 31.2 (≈ 62.8 µM) |
| COc1cc(C(=O)NNC(=O)c2ccc3[nH]c(-c4ccc([N+](=O)[O-])o4)nc3c2)cc(OC)c1OC | 15.6 (≈ 32.5 µM) | 31.2 (≈ 64.9 µM) | 14.4 | 12.2 | 9.4 | 69.4 | 31.2 (≈ 64.9 µM) | 31.2 (≈ 64.9 µM) | 15.6 (≈ 32.5 µM) | 31.2 (≈ 64.9 µM) | > 25 | 31.2 (≈ 64.9 µM) | 0 | 31.2 (≈ 64.9 µM) |
| O=C(NNC(=O)c1ccc2[nH]c(-c3ccc([N+](=O)[O-])s3)nc2c1)c1cccc(Cl)c1 | – | – | 16 | 7.4 | 27.2 | 78.6 | – | – | – | – | – | – | 44.9 | – |
| O=CNNC(=O)c1ccc2[nH]c(-c3ccc([N+](=O)[O-])s3)nc2c1 | – | – | 9.88 | 10.04 | 18.7 | 87.4 | – | – | – | – | – | – | 36.2 | – |
| NNC(=O)c1ccncc1 [ISONIAZID] | – | – | – | – | – | – | – | – | – | – | 0.125 (≈ 0.911 µM) | – | – | – |
| O=C(NNC(=O)c1ccc2[nH]c(-c3ccc([N+](=O)[O-])o3)nc2c1)c1ccc(Cl)cc1 | – | – | 23.4 | 9.8 | 27.4 | 59.6 | – | – | – | – | – | – | 33.8 | – |
| O=C(NNC(=O)c1ccc2[nH]c(-c3ccc([N+](=O)[O-])o3)nc2c1)c1cccc(Cl)c1 | – | – | 10.3 | 12.4 | 3.38 | 73.4 | – | – | – | – | – | – | 39 | – |
